A selection: hits, their analogues and other compounds. The true share with any hit is near 1.7%.
STEP block – inhibitors of human striatal-enriched phosphatase STEP; 360,000 tested, 0.25% active; P54829; recombinant STEP, OMFP fluorogenic substrate, fluorescence; inhibition, % at 20 µM;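 active = inhibition at 20 µM, scaled per plate between control wells, above about 37%, limit read from the data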;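 also: 0% = DMSO with enzyme and substrate and 100% = substrate only without enzyme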
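System: isolated STEP enzyme; schedule: 20 min enzyme reaction at room temperature, protected from light; medium: Bis-Tris buffer pH 6.0, 2.5 mM DTT, 0.005% Tween 20; signal: fluorescence, 480/540 nm; dosing: single compound dose of 20 µM, 1% DMSO final; also added: OMFP substrate, 25 µM final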
DNMT1 inh – inhibitors of human DNMT1; P26358; DNMT1 molecular beacon, Hinp1I cleavage, fluorescence; inhibition (reported as % activation of signal), % at 10 µM; 360,000 tested, 0.83% active; AID 588458; in the data active = inhibition above about 50%
Target sequence (P26358 504-1616 limits assumed): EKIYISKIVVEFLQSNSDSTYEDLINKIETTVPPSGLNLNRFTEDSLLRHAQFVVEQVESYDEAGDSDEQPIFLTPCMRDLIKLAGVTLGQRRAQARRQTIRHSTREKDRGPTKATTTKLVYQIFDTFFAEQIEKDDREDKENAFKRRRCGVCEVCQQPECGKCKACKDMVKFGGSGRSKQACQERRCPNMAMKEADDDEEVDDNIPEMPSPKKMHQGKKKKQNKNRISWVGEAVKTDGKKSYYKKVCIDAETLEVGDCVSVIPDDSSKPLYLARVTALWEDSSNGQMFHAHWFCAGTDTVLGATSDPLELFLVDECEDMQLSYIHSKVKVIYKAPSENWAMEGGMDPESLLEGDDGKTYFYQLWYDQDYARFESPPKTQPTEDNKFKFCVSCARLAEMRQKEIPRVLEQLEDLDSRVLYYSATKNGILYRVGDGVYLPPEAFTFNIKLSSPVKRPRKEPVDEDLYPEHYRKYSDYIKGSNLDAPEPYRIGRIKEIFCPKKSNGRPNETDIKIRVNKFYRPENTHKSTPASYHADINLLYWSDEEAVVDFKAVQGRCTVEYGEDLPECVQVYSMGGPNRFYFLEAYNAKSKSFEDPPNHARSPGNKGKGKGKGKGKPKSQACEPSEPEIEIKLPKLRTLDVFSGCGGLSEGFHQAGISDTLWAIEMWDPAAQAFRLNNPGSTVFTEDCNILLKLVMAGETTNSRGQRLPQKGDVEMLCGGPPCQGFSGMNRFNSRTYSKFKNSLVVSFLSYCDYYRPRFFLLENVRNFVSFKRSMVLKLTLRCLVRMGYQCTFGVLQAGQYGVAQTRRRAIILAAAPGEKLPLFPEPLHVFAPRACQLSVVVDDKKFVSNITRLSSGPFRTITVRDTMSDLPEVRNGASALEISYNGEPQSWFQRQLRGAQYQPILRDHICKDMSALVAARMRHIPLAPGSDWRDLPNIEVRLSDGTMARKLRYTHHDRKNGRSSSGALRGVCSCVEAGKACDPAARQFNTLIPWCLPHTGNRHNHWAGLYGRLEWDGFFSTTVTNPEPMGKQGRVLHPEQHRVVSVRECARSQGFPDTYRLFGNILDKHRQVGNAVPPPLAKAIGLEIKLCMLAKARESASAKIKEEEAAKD
Scp1 inh – inhibitors of human Scp-1 phosphatase | Q9GZU7 | Recombinant Scp1, phosphopeptide, malachite green phosphate absorbance | inhibition, % at 20 µM | 340,000 tested, 0.88% active | AID 493091;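 active = inhibition above about 50% at 20 µM, limit read from the data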;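 also: plate controls were DMSO wells with enzyme for no effect and wells lacking enzyme for full effect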
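Test system: SCP-1 catalytic domain; Buffer or medium: Acidic Tris acetate buffer with magnesium and detergent; Also added: Phosphorylated 17-residue peptide substrate; Compound: single 20 µM dose, 1% DMSO; Schedule: enzyme reaction 45 min at room temperature, colour 5 min, stabilisation 30 min; Signal: Phosphate-binding colour reagent, absorbance read at 630 nm.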
SUMO1-SIM PPI – modulators of human SUMO1-mediated protein-protein interactions. P63165. SUMO1 binding to a labelled peptide, TR-FRET, 1 h. inhibition, % at 20 µM. 360,000 tested, 0.33% active; in the data active = inhibition above about 37%
LMPTP block – blocks human LMPTP phosphatase; recombinant LMPTP-A, OMFP fluorogenic substrate, fluorescence intensity; inhibition, % at 20 µM; 360,000 tested, 0.22% active; AID 651560;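 active = compounds that cut the enzyme signal by at least half of the control window in the single-dose screen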;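 also: plate controls were DMSO wells with enzyme plus substrate for no effect and substrate without enzyme for full effect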
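Assay system: LMPTP-A, protein tyrosine phosphatase of low molecular weight / Medium: pH 6.0 Bis-Tris buffer with DTT and Triton X-100 / Schedule: 50 min enzyme reaction at room temperature, protected from light / Measured by: endpoint fluorescence intensity from OMFP dephosphorylation / Read-out basis: % inhibition relative to no-enzyme and uninhibited control wells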
Scp1 confirm – Scp-1 (human) inhibition, single-dose confirmed | inhibition, % at 20 µM | shares compounds with Scp1 inh | 2,500 tested, 61% active | recombinant SCP-1 catalytic domain, phosphate release, malachite green absorbance;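 also: plate controls were DMSO with enzyme for no effect and buffer wells lacking enzyme for full effect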
Scp-1 MG ctr – interferes with malachite green readout, flagging false Scp-1 hits; 2,500 tested, under 10 active; Colorimetric interference counterscreen, malachite green absorbance 630 nm; shares compounds with Scp1 inh; apparent inhibition (interference), % at 20 µM;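 also: compounds added after enzyme reaction finished so only phosphate colour detection is probed; plate controls were DMSO wells with completed Scp-1 reaction for no effect and substrate wells lacking enzyme for full effect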
Scp-1 Tm shift – binds human Scp-1, shifting its melting temperature; 1,500 tested, 25% active; Recombinant SCP1, Sypro Orange thermal shift Tm; thermal shift relative to vanadate control, % at 40 µM; shares compounds with Scp1 inh;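 active = substances whose mean melting-temperature shift, as a percentage of the reference inhibitor's shift, reaches about 5.3%, limit read from the data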;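 also: 0% = Tm of DMSO wells and 100% = Tm with sodium orthovanadate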
Beacon interf DR – shows spectral interference in the DNMT1 beacon assay; shares compounds with DNMT1 inh; molecular beacon fluorescence, spectral interference counter-screen; IC50, µM; 200 tested, under 10 active; AID 602382; call rule not given here
DNMT1 confirm – DNMT1 inhibition confirmation, single concentration | DNMT1 molecular beacon HinP1I cleavage, fluorescence | inhibition, % at 10 µM | shares compounds with DNMT1 inh | AID 602385 | 2,300 tested, 8% active;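 active = average inhibition of at least 30% in the single-concentration confirmation test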
Beacon interf – beacon fluorescence artifact counter-screen; activation (fluorescence interference), % at 10 µM; shares compounds with DNMT1 inh; DNMT1 molecular beacon spectral interference counterscreen, fluorescence 485/520; 2,300 tested, 1% active;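 active = activation of at least 30% at 10 µM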;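 also: DNMT1 catalytic domain with a HinP1I cleavage step and a FAM/dabcyl DNA beacon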
* hit, by the source's call; · = not tested or not shown.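 The calls were made as follows, unless noted: active = inhibition of at least 30% at 20 µM; inactive = the rest.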

SMILES | STEP block | DNMT1 inh | Scp1 inh | SUMO1-SIM PPI | LMPTP block | Scp1 confirm | Scp-1 MG ctr | Scp-1 Tm shift | DNMT1 confirm | Beacon interf | others
Cc1c2cnn(CC(=O)Nc3c(F)c(F)cc(F)c3F)c(=O)c2c(C)n1Cc1ccccc1F | 5 | 91* | 69* | 16 | 15 | 77* | -6 | 7.2* | 24 | -4 | Beacon interf DR=>99
Cc1cc(/C=C\c2nc(O)c([N+](=O)[O-])c(=O)[nH]2)c(C)n1-c1ccccc1 | 9 | 74* | 68* | 18 | 14 | 71* | -7 | 4 | 7 | 4
O=C(OCc1cc(=O)n2c(n1)sc1ccccc12)c1ccc2c(=O)n3c(nc2c1)CCC3 | 10 | 102* | 72* | 29 | 39 | 53* | -13 | -2 | 6 | -1
CCOc1ccc(/C=C2\SC(=S)N(CCC(=O)Nc3ccc(C(=O)O)cc3)C2=O)cc1 | 45* | 62* | 88* | 31 | 67* | 60* | -20 | 5 | · | ·
N#Cc1c(-c2ccccc2)c(C#N)c2nc3ccccc3n2c1N | -1 | -20 | -1 | -5 | 1 | · | · | · | · | ·
COc1ccc(S(=O)(=O)CCC(=O)N2CCN(c3ccc([N+](=O)[O-])cc3)CC2)cc1 | -1 | 1 | -6 | -28 | -1 | · | · | · | · | ·
COc1ccc(OC)c(C(c2c(C)[nH][nH]c2=O)c2c(C)[nH][nH]c2=O)c1 | -3 | -11 | 1 | -1 | 0 | · | · | · | · | ·
CC(=O)Nc1ccccc1NC(=O)C/C(C)=N/NC(=O)c1ccncc1 | -4 | 0 | -1 | -3 | 0 | · | · | · | · | ·
Oc1ccc(/C=N/N=C/c2ccc(O)c(O)c2)cc1O | 1 | 17 | -12 | -13 | 0 | · | · | · | · | ·
O=C(COC(=O)c1ccc(Br)o1)NCc1ccco1 | 2 | 58* | 74* | 4 | 16 | 65* | -6 | -6 | 2 | 2
NC(Cc1ccc(Cl)cc1)c1csc(NC(=O)Nc2ccccc2-c2ccccc2)n1 (stereo unspecified) | 4 | -9 | · | -134 | 2 | · | · | · | · | ·
Cc1ccc(C=C2C(=O)c3ccccc3C2=O)o1 | 2 | 70* | 55* | -13 | 2 | 59* | -17 | 6.2* | 3 | 2
CC1CN(C(=O)COC(=O)c2ccc3ncsc3c2)CC(C)O1 (stereo unspecified) | -2 | 0 | -2 | -4 | 0 | · | · | · | · | ·
COc1cc(NC(=O)CSc2nnc3ccc(-c4cccnc4)nn23)cc(OC)c1 | 2 | 6 | 1 | -26 | 0 | · | · | · | · | ·
O=c1oc(-c2ccccc2)nc2sc3c(c12)CCC3 | 6 | 96* | 59* | 1 | 38 | 34* | -18 | -20 | 4 | 5
O=c1c(Cl)c(Cl)cnn1Cc1nnc(-c2ccccc2Br)o1 | 3 | 8 | -9 | 4 | 2 | · | · | · | · | ·
COc1ccc(S(=O)(=O)NCCN2CCOCC2)c(C)c1C | 1 | 0 | 81* | 4 | -3 | -13 | -12 | · | · | ·
CC(OC(=O)c1cccc(-n2cnnn2)c1)C(=O)NC1(C#N)CCCCC1 (stereo unspecified) | -1 | 5 | -10 | 1 | -1 | · | · | · | · | ·
CC(C)OC(=O)CC1C(=O)NCCN1C(=S)NC(=O)CCc1ccccc1 (stereo unspecified) | -2 | 4 | -7 | 2 | -1 | -16 | -16 | · | · | ·
COc1ccc(NC(=O)CN(C)C(=O)c2cc(-c3ccco3)nc3ccccc23)cc1 | 10 | 99* | 73* | 10 | 45 | 61* | -18 | 7.4* | 23 | -3 | Beacon interf DR=>99
O=C(Nc1ccc(NC(=O)c2cccs2)cc1)c1ccc(Br)o1 | 29 | 54* | 61* | 22 | 42 | 72* | -12 | -9 | -1 | -5
O=C(COC(=O)c1cc(-c2cccs2)nc2ccccc12)NCc1ccco1 | -2 | 51* | 56* | 5 | 5 | 56* | -11 | 7.0* | 17 | 4
CC(C)[C@H](NC(=O)Cc1ccccc1)C(=O)OCc1cc(=O)n2c(n1)sc1ccccc12 | 4 | 88* | 76* | 3 | 22 | 59* | -16 | -8 | 3 | 3
CCOc1cccc(=O)c2c(C)n(-c3ccc(C(=O)O)cc3)c(C)c12 | 31 | 94* | 60* | 41* | 3 | 55* | -4 | 15* | 2 | 0
O=C(O)c1ccc(COc2c(F)c(F)c(F)c(F)c2F)o1 | 8 | 56* | 57* | 0 | -1 | 48* | -18 | 4 | -1 | 0
SMILES | STEP block | DNMT1 inh | Scp1 inh | SUMO1-SIM PPI | LMPTP block | Scp1 confirm | Scp-1 MG ctr | Scp-1 Tm shift | DNMT1 confirm | Beacon interf | others
C[C@H](CO)N1C[C@H](C)[C@@H](CN(C)C(=O)Nc2ccc(C(F)(F)F)cc2)Oc2ccc(NC(=O)Nc3ccc(C(F)(F)F)cc3)cc2C1=O | -1 | -44 | -18 | 9 | 4 | · | · | · | · | ·
CCC1(c2ccccc2)NC(=O)N(CC(=O)N(C)CC(=O)Nc2c(C)cccc2C)C1=O (stereo unspecified) | 0 | 0 | 2 | -8 | -1 | -5 | -3 | · | · | ·
COc1cccc(Nc2c([N+](=O)[O-])cncc2[N+](=O)[O-])c1 | 0 | 2 | 0 | -45 | -2 | · | · | · | · | ·
COc1ccc2[nH]c(=O)cc(C(=O)O)c2c1 | 2 | 58* | 69* | 6 | 0 | 73* | -10 | -4 | 8 | 6
O=[N+]([O-])c1ccc(/C=N/Nc2nc(-c3ccccc3)c3cc(Br)ccc3n2)o1 | 16 | 51* | 101* | -13 | 60* | 76* | -5 | 5 | 6 | 1
O=C(CSc1nccc(=O)[nH]1)N1N=C2/C(=C/c3ccco3)CCCC2C1c1ccco1 (stereo unspecified) | 1 | 76* | 60* | 12 | 6 | 65* | -13 | -7 | 10 | 3
Cc1ccc2c(Cl)c(C(=O)NCCCN3CCOCC3)sc2c1 | -3 | -2 | · | -9 | -1 | · | · | · | · | ·
CCCC(C)NC(=O)Cn1c(=O)c2c(ncn2CCC(C)C)n(Cc2ccccc2)c1=O (stereo unspecified) | -7 | 3 | -3 | 4 | -1 | · | · | · | · | ·
CC1C=CC(C)C(C(=O)O)C1C(=O)O (stereo unspecified) | 3 | 61* | 86* | 9 | -1 | 55* | -20 | -26 | 0 | 1
